Where a chain is given by its changes, count along the chain named.
What was measured:
MAGE-A4 [1] = biological target: T1, MAGE-A4 (Homo sapiens, UniProt P43358); assay: MALDI-MS covalent modification of MAGE-A4; assay type: binding
T1 sequence (P43358 1-317): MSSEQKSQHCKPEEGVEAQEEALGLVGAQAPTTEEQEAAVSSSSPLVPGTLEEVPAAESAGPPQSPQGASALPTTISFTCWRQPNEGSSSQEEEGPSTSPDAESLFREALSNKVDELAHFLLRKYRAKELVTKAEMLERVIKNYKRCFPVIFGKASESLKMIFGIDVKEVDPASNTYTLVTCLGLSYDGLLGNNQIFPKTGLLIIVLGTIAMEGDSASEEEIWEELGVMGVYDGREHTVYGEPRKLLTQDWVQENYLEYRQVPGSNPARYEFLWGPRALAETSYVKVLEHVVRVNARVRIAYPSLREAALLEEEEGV
Method in brief: (§1)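 MAGE-A4 wild type or its C80A mutant was incubated with each peptide, and the intact protein was analysed by MALDI-MS for covalent adducts. L-Ala and D-Ala variants of each peptide, in which the dehydroalanines are replaced, were run in parallel.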

MAGE-A4 C80A [2] = biological target: T2, MAGE-A4 C80A (Homo sapiens, UniProt P43358, C80A); assay: MALDI-MS covalent modification of MAGE-A4 C80A mutant; assay type: binding
T2 sequence (P43358 1-317 C80A): T1 sequence (P43358 1-317) with C80A
Method in brief: as §1

MAGE-A4 [3] = biological target: T1, MAGE-A4; assay: TR-FRET between AF647-MTP-1 and MAGE-A4; assay type: binding
Method in brief: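 Time-dependent TR-FRET measured displacement of AF647-labelled MTP-1 peptide tracer from MAGE-A4 (and from MAGE-A4 C80A) by covalent peptides. IC50 values were calculated from the resulting TR-FRET curves.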

MAGE-A4 C80A [4] = biological target: T2, MAGE-A4 C80A; assay: TR-FRET between AF647-MTP-1 and MAGE-A4 C80A; assay type: binding; details: TR-FRET vs AF647-MTP-1
MAGE-A4 [5] = biological target: T1, MAGE-A4; assay: Mass dilution TR-FRET assay for kinetic parameters; assay type: binding
RAD18-MAGE-A4 complex = biological target: T3, RAD18-MAGE-A4 complex (Homo sapiens, UniProt P43358); assay: Co-immunoprecipitation of the RAD18-MAGE-A4 complex in cell lysates; details: 10 μM peptides
T3 sequence (P43358 1-317): T1 sequence (P43358 1-317)
Method in brief: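 Read-out is Western blotting of MAGE-A4 co-immunoprecipitated with RAD18 from cell lysates. Peptides were tested at 10 μM, alongside a peptide included as a negative control.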

Substance: MCP1
- covalent modification of MAGE-A4 (MAGE-A4 [1]): modify MAGE-A4
- covalent modification of MAGE-A4 C80A mutant (MAGE-A4 C80A [2]): did not label
- IC50 (MAGE-A4 [3]; after 1 hour): 9 nM
- change in potency over time (MAGE-A4 [3]; time-dependent TR-FRET): small yet significant increases in potency over time
- IC50 / activity in the presence of MAGE-A4 C80A (MAGE-A4 C80A [4]): fell in between those of their L- and D-Ala mutants
- Ki (MAGE-A4 [5]): 7.3 ± 1.1 nM
- inactivation efficiency (kinact/KI) (MAGE-A4 [5]): 8.17e+06 ± 867000 M⁻¹ s⁻¹
- kinact (MAGE-A4 [5]): 3.4 ± 0.3 min⁻¹
- disruption of MAGE-A4 pulldown with RAD18 (RAD18-MAGE-A4 complex): able to disrupt MAGE-A4 pulldown

Source: publication PMC11246720 (Journal of the American Chemical Society, 2023)
